A short description of experiment [1]: Inhibition of Leishmania donovani MetAP1 expressed in Escherichia coli BL21 (DE3) using L-methionine-4-methyl-coumary1-7-amide as substrate preincubated for 30 mins followed by substrate addition and measured at 1 min interval for 30 mins by spectrofluorometric method. The procedure, abridged:
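His-tagged LdMetAP1 from pET28a, purified by Ni-NTA and gel filtration. Enzyme preincubated 30 min in metal-supplemented assay buffer with compound. L-Met-AMC added at 125 µM and fluorescence recorded. Percent inhibition taken as the net fluorescence decrease against control reactions; IC50 from a range of compound concentrations.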

A short description of experiment [2]: Cytotoxicity against mouse embryonic fibroblasts measured after 48 hrs by MTT assay. The conditions noted are these: Fibroblast. The method in brief: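 Mouse embryonic fibroblasts exposed to compounds at 0, 50, 100 and 200 µM for 48 h. MTT solution (5 mg/ml) then added for 4 h at 37°C. Formazan dissolved in DMSO and absorbance read at 570 nm.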
The nature of experiment [3]: Binding affinity to Leishmania donovani MetAP1 expressed in Escherichia coli BL21 (DE3) by surface plasmon resonance analysis. The procedure, abridged:
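Recombinant LdMetAP1 amine-coupled to a CM-5 dextran chip. Running and injection buffer was 1X PBS pH 7.4 with 0.05% P-20. Compounds in 2% DMSO injected over the chip at a range of concentrations to record response units. After solvent correction, kinetics fitted to a 1:1 Langmuir binding model.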
For orientation: Surface plasmon resonance follows binding to a sensor surface in real time, without labels.

Experiment [4] concerns Leishmania donovani. The experiment is described as follows: Competitive inhibition of Leishmania donovani MetAP1 expressed in Escherichia coli BL21 (DE3) at 1 to 10 uM using varying levels of L-methionine-4-methyl-coumary1-7-amide as substrate preincubated for 30 mins followed by substrate addition and measured for 30 mins by Lineweaver-burk plot analysis. The note with it: dose 1-10 µM, time 60.0 min.

Experiment [5] deals with Leishmania donovani. In words: Binding affinity to Leishmania donovani MetAP1 expressed in Escherichia coli BL21 (DE3) assessed as intrinsic fluorescence quenching of tryptophan residues measured after 30 mins by fluorescence spectroscopic method. The procedure, abridged: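 LdMetAP1 at 1 µM final in 20 mM Tris-HCl pH 7.5, 50 mM NaCl, incubated with compounds for 30 min at 25°C. Tryptophan fluorescence read at excitation ~295 nm, emission ~300-400 nm. F0/F1 plotted against compound concentration. KSV from linear regression; binding parameters from modified Stern-Volmer plots.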

Experiment [6] relates to Leishmania donovani. The experiment is described as follows: Uncompetitive inhibition of Leishmania donovani MetAP1 expressed in Escherichia coli BL21 (DE3) at 1 to 10 uM using varying levels of L-methionine-4-methyl-coumary1-7-amide as substrate preincubated for 30 mins followed by substrate addition and measured for 30 mins by Lineweaver-burk plot analysis. The note with it: dose 1-10 µM, time 60.0 min.

We go through 20 compounds from ChEMBL document CHEMBL4715836, “Synthesis and characterization of quinoline-carbaldehyde derivatives as novel inhibitors for leishmanial methionine aminopeptidase 1” (Eur J Med Chem, 2020).

SMILES strings stand for the structures. Activity calls are given as the source filed them. The rule behind the calls is not given here.

Broadly, the IC50 is the midpoint of a concentration-inhibition curve. Low values mean greater potency in that assay, high ones weaker potency in that assay. As to `O=C1CSC(c2ccc3cccc(O)c3n2)N1c1cccc(Br)c1` (stereo unspecified), the IC50 in experiment [1] was determined as 46.1 µM.
On the same count and under the same terms, the figure for `O=C1CSC(c2ccc3cccc(O)c3n2)N1c1ccc(Br)cc1` (stereo unspecified) is 36.8 µM.
Still for that read-out and setting: the figure for `COc1cccc(N2C(=O)CSC2c2ccc3cccc(O)c3n2)c1` (stereo unspecified) is 39.7 µM; for `CC(C)c1ccc(N2C(=O)CSC2c2ccc3cccc(O)c3n2)cc1` (stereo unspecified) it is 37.4 µM; for `O=C1CSC(c2ccc3cccc(O)c3n2)N1c1ccc(Oc2ccccc2)cc1` (stereo unspecified) it is 43.8 µM.
As a reminder, the Kd is a measure of binding affinity in units of concentration. Low readings indicate a tighter complex, high ones a looser complex. In the case of `N#Cc1cccc(N2C(=O)CSC2c2ccc3cccc(O)c3n2)c1` (stereo unspecified), the IC50 was above 250 µM in experiment [2] and 11.7 µM in experiment [1]. In addition, binding in experiment [3] was characterised by a dissociation constant (Kd) of 0.0154 µM. The inhibition result in the experiment with Leishmania donovani [4] is “Active”. Moreover, the Activity result in the experiment on Leishmania donovani [5] was “Dose-dependent effect”.
The compound `Cc1cccc(N2C(=O)CSC2c2ccc3cccc(O)c3n2)c1` (stereo unspecified) returned an IC50 in experiment [1] of 27.9 µM.
`O=C1CSC(c2ccc3cccc(O)c3n2)N1c1ccc(I)cc1` (stereo unspecified) displayed an IC50 in experiment [1] of 252 µM.
On to `Cc1ccc(N2C(=O)CSC2c2ccc3cccc(O)c3n2)cc1` (stereo unspecified), for which the IC50 in experiment [2] is above 200 µM; in experiment [1] it was 1.31 µM. Further, in experiment [3], the Kd was 0.0215 µM. The inhibition entry in the experiment on Leishmania donovani [4] was “Active”. Also, the Activity result in the experiment with Leishmania donovani [5] was “Dose-dependent effect”.
Take `O=C1CSC(c2ccc3cccc(O)c3n2)N1c1ccc(Cl)cc1` (stereo unspecified): the results for the IC50 in experiment [2] and in experiment [1] were above 200 µM and 1.1 µM, respectively. The compound also returned a Kd in experiment [3] of 0.015 µM. The inhibition entry in the experiment on Leishmania donovani [4] is “Active”. In the experiment on Leishmania donovani [5], the Activity result is “Dose-dependent effect”.
Take `O=C1CSC(c2ccc3cccc(O)c3n2)N1c1cccc(OC(F)(F)F)c1` (stereo unspecified): half-maximal inhibition in experiment [1] (IC50) was put at 46.4 µM.
On the same count and under the same terms, then `COc1ccc(N2C(=O)CSC2c2ccc3cccc(O)c3n2)cc1OC` (stereo unspecified), with 26.4 µM; and `O=C1CSC(c2ccc3cccc(O)c3n2)N1c1ccccc1` (stereo unspecified), with 79.9 µM.
With `O=C1CSC(c2ccc3cccc(O)c3n2)N1c1cccc(F)c1` (stereo unspecified), the IC50 turned out to be 120 µM in experiment [2] and 8.8 µM in experiment [1]. This compound returned a Kd in experiment [3] of 0.000161 µM. The Activity entry in the experiment on Leishmania donovani [5] is “Dose-dependent effect”. The inhibition result in the experiment with Leishmania donovani [6] is “Active”.
For `O=C1CSC(c2ccc3cccc(O)c3n2)N1c1ccc(C(F)(F)F)cc1` (stereo unspecified), inhibition in experiment [1] was half-maximal at 54.1 µM (IC50).
On the same count and under the same terms, then `COc1cc(OC)cc(N2C(=O)CSC2c2ccc3cccc(O)c3n2)c1` (stereo unspecified), with 18.4 µM; and `COc1ccc(N2C(=O)CSC2c2ccc3cccc(O)c3n2)cc1` (stereo unspecified), with 62.5 µM; and `O=C1CSC(c2ccc3cccc(O)c3n2)N1c1ccc(F)cc1` (stereo unspecified), with 45.5 µM.
Still for that read-out and setting: the figure for `COc1cc(N2C(=O)CSC2c2ccc3cccc(O)c3n2)cc(OC)c1OC` (stereo unspecified) is 12.9 µM; for `COc1ccccc1N1C(=O)CSC1c1ccc2cccc(O)c2n1` (stereo unspecified) it is 18.4 µM.
